Data published in ChEMBL document CHEMBL3286317, “Synthesis and biological evaluation of a unique heparin mimetic hexasaccharide for structure-activity relationship studies” (J Med Chem, 2014).
Values belong to the compound of their own block, whether it stands above or below them.

Experiments:
[1] = target: T1, Heparanase (Homo sapiens) (UniProt Q9Y251); assay: Inhibition of recombinant heparanase (unknown origin) using biotin-cryptate-labeled heparan sulfate as substrate at 8.3 mg/ml preincubated for 15 mins prior to substrate challenge by TR-FRET assay
T1 sequence (whole entry): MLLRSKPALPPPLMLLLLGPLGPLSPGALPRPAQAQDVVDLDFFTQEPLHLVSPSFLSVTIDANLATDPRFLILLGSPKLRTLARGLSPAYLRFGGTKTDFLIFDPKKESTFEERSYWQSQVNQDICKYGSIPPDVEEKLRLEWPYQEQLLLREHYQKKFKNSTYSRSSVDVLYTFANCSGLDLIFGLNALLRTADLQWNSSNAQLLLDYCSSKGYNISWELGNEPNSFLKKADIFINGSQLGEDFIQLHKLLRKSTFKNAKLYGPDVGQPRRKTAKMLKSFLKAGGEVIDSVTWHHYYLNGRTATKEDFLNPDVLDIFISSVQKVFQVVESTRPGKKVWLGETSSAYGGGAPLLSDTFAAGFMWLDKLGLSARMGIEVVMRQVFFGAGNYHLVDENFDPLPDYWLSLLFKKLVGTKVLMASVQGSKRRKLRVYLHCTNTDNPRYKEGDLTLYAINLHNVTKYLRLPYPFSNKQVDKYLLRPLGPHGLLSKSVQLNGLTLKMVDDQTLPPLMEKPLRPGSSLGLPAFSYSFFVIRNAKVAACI
Outline: (§1)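 Recombinant heparanase was preincubated with compound at various concentrations for 15 min at 37 °C. It was then added to biotin-cryptate-labeled heparan sulfate substrate with streptavidin-XL665 for 1 h at 37 °C. Read-out was TR-FRET between europium cryptate and XL665.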

Protein Wnt-3a = Protein Wnt-3a (Homo sapiens, UniProt P56704); assay: Binding affinity to human recombinant WNT3A by surface plasmon resonance assay
Outline: (§2)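 Biotinylated low-molecular-weight heparin was captured on a neutravidin surface. Protein at varying concentrations was mixed with a hexasaccharide dilution series and injected. Free protein was read from a quadratic slope-vs-concentration standard curve. KD = [P_free][H_total]/[P_bound], averaged over three hexasaccharide concentrations.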

[2] = target: T1, Heparanase (Homo sapiens); assay: Inhibition of recombinant heparanase (unknown origin) using biotin-cryptate-labeled heparan sulfate as substrate at 4.2 mg/ml preincubated for 15 mins prior to substrate challenge by TR-FRET assay; outline: as §1
[3] = target: T2, Secreted frizzled-related protein 1 (Homo sapiens, UniProt Q8N474); assay: Binding affinity to human recombinant sFRP1 by surface plasmon resonance assay; outline: as §2
T2 sequence (Q8N474 whole entry): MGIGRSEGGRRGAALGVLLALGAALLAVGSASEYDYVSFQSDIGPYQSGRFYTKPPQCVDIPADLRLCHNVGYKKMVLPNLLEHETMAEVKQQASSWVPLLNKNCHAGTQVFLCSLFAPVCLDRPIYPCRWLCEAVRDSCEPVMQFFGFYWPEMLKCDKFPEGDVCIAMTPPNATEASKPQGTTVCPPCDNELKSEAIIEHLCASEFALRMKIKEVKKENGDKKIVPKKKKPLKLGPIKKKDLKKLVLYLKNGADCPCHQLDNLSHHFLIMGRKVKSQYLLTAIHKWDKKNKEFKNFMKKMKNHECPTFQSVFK

Sequence of Protein Wnt-3a (P56704 whole entry): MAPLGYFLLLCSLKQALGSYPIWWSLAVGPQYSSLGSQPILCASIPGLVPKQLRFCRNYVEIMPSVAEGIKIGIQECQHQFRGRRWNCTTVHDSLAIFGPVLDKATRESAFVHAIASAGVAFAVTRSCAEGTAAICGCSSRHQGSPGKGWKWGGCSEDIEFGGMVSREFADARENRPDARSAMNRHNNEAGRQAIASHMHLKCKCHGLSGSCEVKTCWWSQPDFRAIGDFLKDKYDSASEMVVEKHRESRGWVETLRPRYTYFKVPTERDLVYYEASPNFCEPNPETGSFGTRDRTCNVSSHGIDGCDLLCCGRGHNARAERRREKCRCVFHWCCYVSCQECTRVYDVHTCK

Imax [1]: 30.7%
Compound: CCCCCO[C@H]1O[C@H](COS(=O)(=O)O)[C@@H](O[C@@H]2O[C@@H](C(=O)O)[C@@H](O[C@H]3O[C@H](COS(=O)(=O)O)[C@@H](O[C@@H]4O[C@@H](C(=O)O)[C@@H](O[C@H]5O[C@H](COS(=O)(=O)O)[C@@H](O[C@@H]6O[C@@H](C(=O)O)[C@@H](O)[C@H](O)[C@H]6OS(=O)(=O)O)[C@H](O)[C@H]5NC(C)=O)[C@H](O)[C@H]4OS(=O)(=O)O)[C@H](O)[C@H]3NC(C)=O)[C@H](O)[C@H]2OS(=O)(=O)O)[C@H](O)[C@H]1NC(C)=O

Kd (Protein Wnt-3a): 18 µM | Imax [2]: 47.2%
Compound: CCCCCO[C@H]1O[C@H](COS(=O)(=O)O)[C@@H](O[C@@H]2O[C@@H](C(=O)O)[C@@H](O[C@H]3O[C@H](COS(=O)(=O)O)[C@@H](O[C@@H]4O[C@@H](C(=O)O)[C@@H](O[C@H]5O[C@H](COS(=O)(=O)O)[C@@H](O[C@@H]6O[C@@H](C(=O)O)[C@@H](O)[C@H](O)[C@H]6OS(=O)(=O)O)[C@H](O)[C@H]5NC(C)=O)[C@H](O)[C@H]4OS(=O)(=O)O)[C@H](O)[C@H]3NS(=O)(=O)O)[C@H](O)[C@H]2O)[C@H](O)[C@H]1NC(C)=O

Kd [3]: 9 µM
Compound: NCCCCCO[C@H]1O[C@H](CO)[C@@H](O[C@@H]2O[C@@H](C(=O)O)[C@@H](O[C@H]3O[C@H](CO)[C@@H](O[C@@H]4O[C@@H](C(=O)O)[C@@H](O[C@H]5O[C@H](CO)[C@@H](O[C@@H]6O[C@@H](C(=O)O)[C@@H](O)[C@H](O)[C@H]6OS(=O)(=O)O)[C@H](O)[C@H]5NS(=O)(=O)O)[C@H](O)[C@H]4OS(=O)(=O)O)[C@H](O)[C@H]3NS(=O)(=O)O)[C@H](O)[C@H]2OS(=O)(=O)O)[C@H](O)[C@H]1NS(=O)(=O)O
